Reference: ChEMBL document CHEMBL1145910, “5,6,7-trisubstituted 4-aminopyrido[2,3-d]pyrimidines as novel inhibitors of adenosine kinase” (J Med Chem, 2003)

What was measured:
Adenosine kinase [1] = biological target: Adenosine kinase (Homo sapiens, UniProt P55263); experiment: Inhibition of adenosine kinase activity in IMR-32 human neuroblastoma cells; type: cell-based
Adenosine kinase [2] = biological target: Adenosine kinase (Rattus norvegicus, UniProt Q64640); experiment: Inhibition adenosine kinase activity in rat brain in vitro; type: tissue-based
Mus musculus = experiment: Percent maximal protective effect for hotplate analgesia in mice after 30 umol/kg intraperitoneal administration; type: functional
Outline: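 Mice (n = 6-8 per group) tested on 55 °C hotplate 30 min after intraperitoneal dosing. %MPE = (postdrug latency − vehicle latency)/(cutoff latency − vehicle latency) × 100, cutoff 180 s; significance versus vehicle-treated mice at p < 0.05.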

Rattus norvegicus = experiment: Reduction in formalin induced nociception after 10 umol/kg intraperitoneal administration

Chain of Adenosine kinase (Homo sapiens, UniProt P55263) (P55263 whole entry): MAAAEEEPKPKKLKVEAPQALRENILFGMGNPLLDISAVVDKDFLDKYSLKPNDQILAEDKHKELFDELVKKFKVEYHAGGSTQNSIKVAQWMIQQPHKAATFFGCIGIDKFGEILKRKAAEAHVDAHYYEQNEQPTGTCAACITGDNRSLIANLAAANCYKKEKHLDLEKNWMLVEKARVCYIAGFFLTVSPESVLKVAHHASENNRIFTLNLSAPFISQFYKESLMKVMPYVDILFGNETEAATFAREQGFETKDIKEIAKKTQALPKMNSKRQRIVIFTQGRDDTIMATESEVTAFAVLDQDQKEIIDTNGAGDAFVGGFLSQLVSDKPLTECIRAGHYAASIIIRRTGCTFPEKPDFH
Chain of Adenosine kinase (Rattus norvegicus, UniProt Q64640) (Q64640 whole entry): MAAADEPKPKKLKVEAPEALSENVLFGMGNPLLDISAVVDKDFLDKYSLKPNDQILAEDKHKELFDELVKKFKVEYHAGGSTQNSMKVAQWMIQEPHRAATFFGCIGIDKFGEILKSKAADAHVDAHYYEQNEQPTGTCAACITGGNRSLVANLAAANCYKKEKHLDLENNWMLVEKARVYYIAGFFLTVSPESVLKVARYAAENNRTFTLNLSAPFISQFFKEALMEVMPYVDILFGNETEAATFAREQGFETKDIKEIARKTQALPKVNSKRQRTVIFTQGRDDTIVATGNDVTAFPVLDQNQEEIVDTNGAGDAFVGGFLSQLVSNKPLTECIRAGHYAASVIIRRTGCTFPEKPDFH

Row | SMILES | IC50 (Adenosine kinase [1]) | IC50 (Adenosine kinase [2]) | Max protective effect (Mus musculus) | Max protective effect (Rattus norvegicus)
1 | COc1ccc(-c2c(-c3cccs3)nc3ncnc(N)c3c2-c2cc(Br)cs2)cc1OC | 25 nM | 0.43 nM |  | 
2 | CC(C)c1ccc(-c2c(-c3ccc(N(C)C)cc3)nc3ncnc(N)c3c2-c2ccc(C(C)C)cc2)cc1 | > 1000 nM | 6.7 nM |  | 
3 | COCCN(C)c1ccc(-c2nc3ncnc(N)c3c(-c3cc(Br)cs3)c2-c2ccc(OC)c(OC)c2)cc1 | 367 nM | 0.98 nM |  | 
4 | Nc1ncnc2nc(-c3cccs3)c(-c3ccccc3)c(-c3ccccc3)c12 | 49 nM | 0.55 nM |  | 
5 | Cc1ccc(-c2c(-c3cccs3)nc3ncnc(N)c3c2-c2ccc(C)c(F)c2)cc1F | 288 nM | 0.25 nM |  | 
6 | CN(C)c1ccc(-c2nc3ncnc(N)c3c(-c3ccccc3)c2-c2ccccc2)cc1 | 250 nM | 16 nM | 77% | 
7 | COc1ccc(-c2c(-c3ccc(N(C)C)cc3)nc3ncnc(N)c3c2-c2cccc(Br)c2)cc1OC | 350 nM | 3.1 nM |  | 
8 | CN(C)c1ccc(-c2nc3ncnc(N)c3cc2-c2ccccc2)cc1 | 1500 nM | 350 nM |  | 
9 | CN(C)c1ccc(-c2nc3ncnc(N)c3c(-c3cc(Br)cs3)c2C2CC2)cn1 | 625 nM | 60 nM |  | 
10 | CN(C)c1ccc(-c2nc3ncnc(N)c3c(-c3ccccc3)c2-c2ccccc2)cn1 | 53 nM | 3.2 nM | 50% | 38%

The next lines start with results.

Row | IC50 (Adenosine kinase [1]) | IC50 (Adenosine kinase [2]) | SMILES | Max protective effect (Mus musculus) | Max protective effect (Rattus norvegicus)
11 | 155 nM | 4 nM | Nc1ncnc2nc(-c3ccc(N4CCOCC4)nc3)c(-c3ccccc3)c(-c3cccc(Br)c3)c12 |  | 
12 | 625 nM | 55 nM | CCCCCc1c(-c2ccc(N(C)C)nc2)nc2ncnc(N)c2c1-c1cccc(Br)c1 |  | 
13 | > 1000 nM | 400 nM | CC(C)c1c(-c2ccc(N3CCOCC3)nc2)nc2ncnc(N)c2c1-c1cccc(Br)c1 |  | 
14 | 197 nM | 5 nM | Nc1ncnc2nc(-c3ccc(N4CCOCC4)nc3)c(-c3ccc(F)cc3)c(-c3cccc(Br)c3)c12 |  | 
15 | 163 nM | 3 nM | COC(=O)Cc1c(-c2cccs2)nc2ncnc(N)c2c1-c1cccc(Br)c1 |  | 
16 | 130 nM | 37 nM | CN(C)c1ccc(-c2c(-c3ccc(N4CCOCC4)nc3)nc3ncnc(N)c3c2-c2cccc(Cl)c2)cc1 |  | 
17 | > 1000 nM | 300 nM | CN(C)c1ccc(-c2nc3ncnc(N)c3c(-c3cccc(Br)c3)c2C2CCCCC2)cn1 |  | 
18 | 450 nM | 63 nM | Nc1ncnc2nc(-c3ccc(N4CCOCC4)nc3)c(Cc3ccccc3)c(-c3cccc(Br)c3)c12 |  | 
19 | 130 nM | 5 nM | CN(C)c1ccc(-c2nc3ncnc(N)c3c(-c3cccc(Cl)c3)c2-c2ccccc2)cn1 | 56% | 39%
20 | 22000 nM | 410 nM | Clc1ccc(-c2cnc3c(N4CCOCC4)ncnc3n2)cc1 |  | 
